What was measured:
[1] = molecular target: T1, [Pyruvate dehydrogenase (acetyl-transferring)] kinase isozyme 4, mitochondrial (Homo sapiens, UniProt Q16654); assay: Inhibition of PDK4 (unknown origin) at 10 uM relative to control
Target sequence in this assay (Q16654 whole entry, looked up): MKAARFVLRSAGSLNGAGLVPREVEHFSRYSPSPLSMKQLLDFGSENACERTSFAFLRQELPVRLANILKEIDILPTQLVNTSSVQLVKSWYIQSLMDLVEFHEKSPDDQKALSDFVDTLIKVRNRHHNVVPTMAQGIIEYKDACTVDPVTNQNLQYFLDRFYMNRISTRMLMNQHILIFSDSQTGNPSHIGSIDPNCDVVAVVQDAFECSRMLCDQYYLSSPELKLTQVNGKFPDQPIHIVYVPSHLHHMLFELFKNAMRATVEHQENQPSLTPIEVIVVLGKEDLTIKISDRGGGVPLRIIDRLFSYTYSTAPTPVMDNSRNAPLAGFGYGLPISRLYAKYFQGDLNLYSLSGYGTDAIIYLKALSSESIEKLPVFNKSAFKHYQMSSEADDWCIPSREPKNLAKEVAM

[2] = molecular target: T1, [Pyruvate dehydrogenase (acetyl-transferring)] kinase isozyme 4, mitochondrial; assay: Inhibition of PDK4 (unknown origin)
Target sequence in this assay (Q16654 whole entry): as the sequence (Q16654 whole entry, looked up) above

[3] = molecular target: T1, [Pyruvate dehydrogenase (acetyl-transferring)] kinase isozyme 4, mitochondrial; assay: Inhibition of PDK4 in HEK293T cells assessed as reduction in PDHE1alpha phosphorylation at Ser-293 residue by measuring phosphorylated PDHE1alpha level at 10 uM after 24 hrs by Western blot analysis; type: cell-based
Procedure, shortened: (§1)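 HEK293T cells grown in high-glucose DMEM with 10% FBS at 37 °C, 5% CO2. Medium renewed after 24 h, then cells exposed to compound for 24 h and lysed. 20 μg protein per lane Western blotted with antibodies to phospho-PDHE1α Ser232, Ser293 and Ser300 and to total PDHE1α. Band intensity quantified relative to control; triplicate.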
Target sequence in this assay (Q16654 whole entry, looked up): as above

[4] = molecular target: T1, [Pyruvate dehydrogenase (acetyl-transferring)] kinase isozyme 4, mitochondrial; assay: Inhibition of PDK4 in HEK293T cells assessed as reduction in PDHE1alpha phosphorylation at Ser-232 residue by measuring phosphorylated PDHE1alpha level at 10 uM after 24 hrs by Western blot analysis; type: cell-based
Procedure, shortened: as §1
Target sequence in this assay (Q16654 whole entry, looked up): as above

[5] = molecular target: T1, [Pyruvate dehydrogenase (acetyl-transferring)] kinase isozyme 4, mitochondrial; assay: Inhibition of PDK4 in HEK293T cells assessed as reduction in PDHE1alpha phosphorylation at Ser-300 residue by measuring phosphorylated PDHE1alpha level at 10 uM after 24 hrs by Western blot analysis; type: cell-based
Procedure, shortened: as §1
Target sequence in this assay (Q16654 whole entry, looked up): as above

[6] = Metabolic stability in human liver microsomes assessed as parent compound remaining at 1 uM after 30 mins by LC-MS/MS analysis
[7] = Metabolic stability in rat liver microsomes assessed as parent compound remaining after 30 mins by LC-MS/MS analysis; type: ADME, Microsome; settings: read-out: Stability

Structure (SMILES): O=C1c2ccccc2C(O)(C(F)(F)F)c2cccc(C3=CCN(C(=O)OCc4ccccc4)CC3)c21 (stereo not given)
- inhibition [1]: 34.1%

Structure (SMILES): O=C1c2ccccc2C(=O)c2c1cccc2C1=CCN(C(=O)OCc2ccccc2)CC1
- inhibition [1]: 41.6%

Structure (SMILES): O=C1c2ccccc2C(=O)c2c1cccc2-c1ccc(O)cc1
- inhibition [1]: 35.9%

Structure (SMILES): CC(C(=O)O)n1cc(-c2cccc3c2C(=O)c2ccccc2C3=O)cn1 (stereo not given)
- inhibition [1]: 45.9%

Structure (SMILES): O=C1c2ccccc2C(=O)c2c1cccc2-c1cn[nH]c1
- inhibition [1]: 32.9%

Structure (SMILES): CC(C)(C)OC(=O)N1CC=C(c2cccc3c2C(=O)c2ccccc2C3=O)CC1
- IC50 [2]: 600 nM
- inhibition [1]: 53.4%

Structure (SMILES): CC(C)(C)OC(=O)N1CC=C(c2cccc3c2C(=O)c2ccccc2C3(O)C(F)(F)F)CC1 (stereo not given)
- inhibition [1]: 17.3%

Structure (SMILES): O=C1c2ccccc2C(=O)c2c1cccc2-c1cccnc1
- inhibition [1]: 25.4%

Structure (SMILES): O=C1c2ccccc2C(=O)c2c(Br)cccc21
- inhibition [1]: 37.8%

Structure (SMILES): CC(C(=O)O)n1cc(-c2cccc3c2C(=O)c2ccccc2C3(O)C(F)(F)F)cn1 (stereo not given)
- IC50 [2]: 143 nM
- inhibition [1]: 47.2%

Structure (SMILES): O=S(=O)(c1ccc(O)cc1O)N1Cc2cc(O)cc(O)c2C1
- inhibition [1]: 34.1%
- fold change (FC) [3]: 0.98
- fold change (FC) [4]: 0.62
- fold change (FC) [5]: 0.93

Structure (SMILES): O=C1c2ccccc2C(=O)c2c1cccc2C1=CCNCC1
- inhibition [1]: 35.6%

Structure (SMILES): O=C1c2ccccc2C(=O)c2c1cccc2C1=CCN(C(=O)Nc2ccccc2)CC1
- inhibition [1]: 32.6%

Structure (SMILES): CCOC(=O)C(C)n1cc(-c2cccc3c2C(=O)c2ccccc2C3=O)cn1 (stereo not given)
- inhibition [1]: 29.4%

Structure (SMILES): O=C1c2ccccc2C(O)(C(F)(F)F)c2cccc(C3=CCNCC3)c21 (stereo not given)
- inhibition [1]: 29.7%

Structure (SMILES): O=C(O)c1ccc(-c2cccc3c2C(=O)c2ccccc2C3=O)cc1
- inhibition [1]: 30.4%

Structure (SMILES): O=C1c2ccccc2C(=O)c2ccccc21
- inhibition [1]: 40.7%

Structure (SMILES): O=C1CC2(CCCC2)CC(=O)N1CCCCN1CCN(c2ncccn2)CC1 [BUSPIRONE]
- remaining at 0.5 h, 1 µM [6]: 4%
- remaining at 0.5 h [7]: 0.1%

Structure (SMILES): CC(C)(C)OC(=O)N1CCC(n2cc(-c3cccc4c3C(=O)c3ccccc3C4=O)cn2)CC1
- inhibition [1]: 32.6%

Structure (SMILES): CCOC(=O)C(C)n1cc(-c2cccc3c2C(=O)c2ccccc2C3(O)C(F)(F)F)cn1 (stereo not given)
- inhibition [1]: 36.9%

Structure (SMILES): CS(=O)(=O)N1CC=C(c2cccc3c2C(=O)c2ccccc2C3=O)CC1
- inhibition [1]: 29.5%

Structure (SMILES): O=C1c2ccccc2C(O)(C(F)(F)F)c2cccc(-c3cnn(C4CCNCC4)c3)c21 (stereo not given)
- inhibition [1]: 30.2%

Structure (SMILES): O=C1c2ccccc2C(=O)c2c1cccc2-c1cnn(C2CCCCO2)c1 (stereo not given)
- inhibition [1]: 24.3%

Structure (SMILES): CC(C)(C)OC(=O)N1CCC(n2cc(-c3cccc4c3C(=O)c3ccccc3C4(O)C(F)(F)F)cn2)CC1 (stereo not given)
- inhibition [1]: 32.1%
